Source: ChEMBL document CHEMBL4422632, “Design of Novel Inhibitors of Human Thymidine Phosphorylase: Synthesis, Enzyme Inhibition, in Vitro Toxicity, and Impact on Human Glioblastoma Cancer” (J Med Chem, 2019)
pIC50: −log10 of the molar value.

Columns and labels:
[1] = Cytotoxicity against mouse RAW264.7 cells assessed as cell viability at 500 uM after 72 hrs by neutral red uptake-based assay relative to control; details: read-out: Activity
Method in brief: (§1)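 Cells kept in DMEM with 10% heat-inactivated FBS, 1% penicillin-streptomycin and 0.1% fungizone at 37 °C, 5% CO₂. U-87 MG seeded at 2 x 10^3 cells/well, RAW 264.7 at 5 x 10^2, adhered 24 h, then exposed 72 h. MTT: 1 mg/mL for 3 h, formazan in DMSO, A595. NRU: 25 μg/mL dye, 3 h, ethanol:acetic acid:water desorb. Untreated wells = 100%; three to five independent experiments in triplicate.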

Cytochrome P450 2C9 = Cytochrome P450 2C9 (Homo sapiens, UniProt P11712); test: Inhibition of CYP2C9 in human liver microsomes by HPLC-MS/MS analysis; assay type: ADME
Chain of Cytochrome P450 2C9 (P11712 whole entry): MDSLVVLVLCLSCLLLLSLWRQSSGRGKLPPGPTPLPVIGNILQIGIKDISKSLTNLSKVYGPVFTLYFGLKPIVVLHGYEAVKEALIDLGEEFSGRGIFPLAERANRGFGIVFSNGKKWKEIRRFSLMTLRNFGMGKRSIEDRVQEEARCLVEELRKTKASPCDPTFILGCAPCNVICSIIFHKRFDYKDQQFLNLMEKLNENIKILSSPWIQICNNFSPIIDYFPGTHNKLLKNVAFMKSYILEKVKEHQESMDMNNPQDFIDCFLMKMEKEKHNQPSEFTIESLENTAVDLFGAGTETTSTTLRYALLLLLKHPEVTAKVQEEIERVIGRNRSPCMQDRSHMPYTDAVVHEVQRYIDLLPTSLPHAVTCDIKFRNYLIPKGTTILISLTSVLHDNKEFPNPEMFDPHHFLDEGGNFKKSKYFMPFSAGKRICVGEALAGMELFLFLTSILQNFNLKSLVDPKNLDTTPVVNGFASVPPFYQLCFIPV

[2] = Cytotoxicity against human HepG2 cells assessed as cell viability at 500 uM after 72 hrs by MTT assay relative to control; assay type: cell-based; details: read-out: Activity
Method in brief: (§2)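 Cells grown in DMEM with 10% FBS at 37 °C, 5% CO₂; seeded 2 x 10³ cells/well, adhered 24 h, then exposed 72 h. MTT: 1 mg/mL for 3 h, formazan in DMSO, absorbance 595 nm. NRU: neutral red 25 µg/mL in serum-free medium for 3 h, desorbed in ethanol:acetic acid:water. Viability as % of untreated control; mean ± SEM of three to five independent experiments in triplicate.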

[3] = Cytotoxicity against human U87MG cells assessed as cell viability at 500 uM after 72 hrs by MTT assay relative to control; assay type: cell-based, U-87MG ATCC; details: read-out: Activity; method in brief: as §1
[4] = AUCM (0 to infinity) in CF1 mouse at 50 mg/kg, ip by non-compartmental analysis; assay type: ADME, organism-based; details: in vivo
Cytochrome P450 2D6 = Cytochrome P450 2D6 (Homo sapiens, UniProt P10635); test: Inhibition of CYP2D6 in human liver microsomes by HPLC-MS/MS analysis; assay type: ADME
Chain of Cytochrome P450 2D6 (P10635 whole entry): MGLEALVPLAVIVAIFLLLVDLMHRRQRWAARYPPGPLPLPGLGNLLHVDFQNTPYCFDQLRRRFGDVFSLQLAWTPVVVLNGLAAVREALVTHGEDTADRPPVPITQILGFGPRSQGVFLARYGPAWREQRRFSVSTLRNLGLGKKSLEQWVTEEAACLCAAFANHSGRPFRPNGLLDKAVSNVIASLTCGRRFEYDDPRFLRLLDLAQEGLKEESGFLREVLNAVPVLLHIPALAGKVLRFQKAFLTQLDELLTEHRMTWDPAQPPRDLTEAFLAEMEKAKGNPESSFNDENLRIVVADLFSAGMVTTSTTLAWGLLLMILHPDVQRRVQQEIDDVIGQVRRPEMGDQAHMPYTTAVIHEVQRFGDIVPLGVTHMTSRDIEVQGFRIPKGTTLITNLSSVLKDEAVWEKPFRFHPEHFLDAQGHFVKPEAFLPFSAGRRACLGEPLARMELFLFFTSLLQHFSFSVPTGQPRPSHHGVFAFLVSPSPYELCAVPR

[5] = Cytotoxicity against human HaCaT cells assessed as cell viability at 500 uM after 72 hrs by neutral red uptake-based assay relative to control; details: read-out: Activity; method in brief: as §2
[6] = Cytotoxicity against mouse RAW264.7 cells assessed as cell viability at 100 uM after 72 hrs by neutral red uptake-based assay relative to control; details: read-out: Activity; method in brief: as §1
[7] = Cytotoxicity against human HepG2 cells assessed as cell viability at 100 uM after 72 hrs by MTT assay relative to control; assay type: cell-based; details: read-out: Activity; method in brief: as §2
[8] = Cytotoxicity against human HepG2 cells assessed as cell viability at 250 uM after 72 hrs by neutral red uptake-based assay relative to control; details: read-out: Activity; method in brief: as §2
[9] = Cytotoxicity against human U87MG cells assessed as cell viability at 100 uM after 72 hrs by neutral red uptake-based assay relative to control; parameters: species or system U-87MG ATCC; details: read-out: Activity; method in brief: as §2
Cytochrome P450 2C19 = Cytochrome P450 2C19 (Homo sapiens, UniProt P33261); test: Inhibition of CYP2C19 in human liver microsomes by HPLC-MS/MS analysis; assay type: ADME
Chain of Cytochrome P450 2C19 (P33261 whole entry): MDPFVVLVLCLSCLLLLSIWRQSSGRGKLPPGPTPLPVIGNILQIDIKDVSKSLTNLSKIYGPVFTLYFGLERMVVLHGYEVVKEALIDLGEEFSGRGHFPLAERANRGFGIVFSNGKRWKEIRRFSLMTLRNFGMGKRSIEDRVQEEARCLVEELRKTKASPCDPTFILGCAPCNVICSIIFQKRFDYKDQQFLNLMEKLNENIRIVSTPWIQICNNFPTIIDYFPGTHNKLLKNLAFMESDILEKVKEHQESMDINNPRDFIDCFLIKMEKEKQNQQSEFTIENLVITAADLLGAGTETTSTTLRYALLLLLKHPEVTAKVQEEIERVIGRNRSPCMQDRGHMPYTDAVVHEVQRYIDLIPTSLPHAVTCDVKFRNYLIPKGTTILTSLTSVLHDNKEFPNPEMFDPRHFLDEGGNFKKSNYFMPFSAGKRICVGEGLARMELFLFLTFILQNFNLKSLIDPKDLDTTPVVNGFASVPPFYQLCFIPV

[10] = Cytotoxicity against human U87MG cells assessed as cell viability at 25 uM after 72 hrs by neutral red uptake-based assay relative to control; parameters: species or system U-87MG ATCC; details: read-out: Activity; method in brief: as §1
[11] = Cytotoxicity against human HepG2 cells assessed as cell viability at 50 uM after 72 hrs by neutral red uptake-based assay relative to control; details: read-out: Activity; method in brief: as §2
[12] = Cytotoxicity against human U87MG cells assessed as cell viability at 500 uM after 72 hrs by neutral red uptake-based assay relative to control; parameters: species or system U-87MG ATCC; details: read-out: Activity; method in brief: as §1
[13] = Cytotoxicity against African green monkey Vero cells assessed as cell viability at 100 uM after 72 hrs by neutral red uptake-based assay relative to control; details: chlorocebus sabaeus, read-out: Activity; method in brief: as §2
[14] = Cytotoxicity against African green monkey Vero cells assessed as cell viability at 500 uM after 72 hrs by neutral red uptake-based assay relative to control; details: chlorocebus sabaeus, read-out: Activity; method in brief: as §2
[15] = Cytotoxicity against human HaCaT cells assessed as cell viability at 25 uM after 72 hrs by neutral red uptake-based assay relative to control; details: read-out: Activity; method in brief: as §2
[16] = Cytotoxicity against human HepG2 cells assessed as cell viability at 1000 uM after 72 hrs by neutral red uptake-based assay relative to control; details: read-out: Activity; method in brief: as §2
[17] = Cytotoxicity against human HaCaT cells assessed as cell viability at 50 uM after 72 hrs by MTT assay relative to control; assay type: cell-based; details: read-out: Activity; method in brief: as §2
[18] = Cytotoxicity against human HepG2 cells assessed as cell viability at 250 uM after 72 hrs by MTT assay relative to control; assay type: cell-based; details: read-out: Activity; method in brief: as §2
[19] = Cytotoxicity against human U87MG cells assessed as cell viability at 1000 uM after 72 hrs by neutral red uptake-based assay relative to control; parameters: species or system U-87MG ATCC; details: read-out: Activity; method in brief: as §1
[20] = Cytotoxicity against human HepG2 cells assessed as cell viability at 25 uM after 72 hrs by neutral red uptake-based assay relative to control; details: read-out: Activity; method in brief: as §2
[21] = Cytotoxicity against human HepG2 cells assessed as cell viability at 100 uM after 72 hrs by neutral red uptake-based assay relative to control; details: read-out: Activity; method in brief: as §2
[22] = Cytotoxicity against human HaCaT cells assessed as cell viability at 100 uM after 72 hrs by MTT assay relative to control; assay type: cell-based; details: read-out: Activity; method in brief: as §2
[23] = Cytotoxicity against African green monkey Vero cells assessed as cell viability at 25 uM after 72 hrs by neutral red uptake-based assay relative to control; details: chlorocebus sabaeus, read-out: Activity; method in brief: as §2
[24] = Cytotoxicity against mouse RAW264.7 cells assessed as cell viability at 250 uM after 72 hrs by neutral red uptake-based assay relative to control; details: read-out: Activity; method in brief: as §1
[25] = Cytotoxicity against human HaCaT cells assessed as cell viability at 25 uM after 72 hrs by MTT assay relative to control; assay type: cell-based; details: read-out: Activity; method in brief: as §2
Cytochrome P450 3A4 = Cytochrome P450 3A4 (Homo sapiens, UniProt P08684); test: Inhibition of CYP3A4 in human liver microsomes by HPLC-MS/MS analysis; assay type: ADME
Chain of Cytochrome P450 3A4 (P08684 whole entry): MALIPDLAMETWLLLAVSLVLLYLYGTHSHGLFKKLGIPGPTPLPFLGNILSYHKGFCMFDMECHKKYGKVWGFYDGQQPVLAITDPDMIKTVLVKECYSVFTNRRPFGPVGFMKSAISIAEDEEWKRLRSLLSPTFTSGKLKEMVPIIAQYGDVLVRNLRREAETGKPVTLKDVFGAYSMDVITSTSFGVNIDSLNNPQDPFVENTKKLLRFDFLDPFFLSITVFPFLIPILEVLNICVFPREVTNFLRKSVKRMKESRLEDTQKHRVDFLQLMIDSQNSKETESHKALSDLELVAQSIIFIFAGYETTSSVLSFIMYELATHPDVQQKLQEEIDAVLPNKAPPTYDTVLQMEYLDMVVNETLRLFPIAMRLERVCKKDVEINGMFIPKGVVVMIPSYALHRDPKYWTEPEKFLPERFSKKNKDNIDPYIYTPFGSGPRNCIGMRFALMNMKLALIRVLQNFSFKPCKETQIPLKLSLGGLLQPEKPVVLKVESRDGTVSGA

[26] = Cytotoxicity against human U87MG cells assessed as cell viability at 25 uM after 72 hrs by MTT assay relative to control; assay type: cell-based, U-87MG ATCC; details: read-out: Activity; method in brief: as §1
[27] = Elimination rate constant in CF1 mouse at 50 mg/kg, ip by non-compartmental analysis; assay type: ADME, organism-based; details: in vivo
Cytochrome P450 2E1 = Cytochrome P450 2E1 (Homo sapiens, UniProt P05181); test: Inhibition of CYP2E1 in human liver microsomes by HPLC-MS/MS analysis; assay type: ADME
Chain of Cytochrome P450 2E1 (P05181 whole entry): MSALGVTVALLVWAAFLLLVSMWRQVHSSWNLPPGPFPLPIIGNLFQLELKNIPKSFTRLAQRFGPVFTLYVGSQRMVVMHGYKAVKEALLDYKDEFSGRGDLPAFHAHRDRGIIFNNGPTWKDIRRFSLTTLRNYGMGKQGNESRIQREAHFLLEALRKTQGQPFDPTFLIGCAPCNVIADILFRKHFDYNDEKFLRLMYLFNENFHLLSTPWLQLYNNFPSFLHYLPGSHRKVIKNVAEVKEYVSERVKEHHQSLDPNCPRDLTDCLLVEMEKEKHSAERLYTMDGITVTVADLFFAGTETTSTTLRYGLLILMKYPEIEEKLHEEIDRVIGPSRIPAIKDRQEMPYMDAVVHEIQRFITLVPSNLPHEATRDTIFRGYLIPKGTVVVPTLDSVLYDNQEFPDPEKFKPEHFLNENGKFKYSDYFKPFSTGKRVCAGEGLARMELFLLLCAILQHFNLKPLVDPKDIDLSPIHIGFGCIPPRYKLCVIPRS

[28] = Cytotoxicity against African green monkey Vero cells assessed as cell viability at 500 uM after 72 hrs by MTT assay relative to control; assay type: cell-based; details: chlorocebus sabaeus, read-out: Activity; method in brief: as §2
[29] = Cytotoxicity against African green monkey Vero cells assessed as cell viability at 250 uM after 72 hrs by neutral red uptake-based assay relative to control; details: chlorocebus sabaeus, read-out: Activity; method in brief: as §2
HepG2 = test: Genotoxicity in human HepG2 cells assessed as induction of DNA-strand breaks at 1000 uM after 24 hrs by alkaline comet assay; assay type: toxicity, cell-based; details: hepg2, 24 h
Method in brief: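 HepG2 seeded at 5 x 10^4 cells/well for 24 h, then exposed 24 h at 250, 500 and 1,000 μM. Alkaline comet assay: lysis 24 h, unwinding in 300 mM NaOH/1 mM EDTA (pH > 13) at 4 °C for 20 min, electrophoresis 20 min at 25 V, silver staining. MMS 100 µM as positive control. 100 cells scored 0–4 for a damage index of 0–400. Mean ± SEM of three experiments.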

[30] = Cytotoxicity against human HaCaT cells assessed as cell viability at 1000 uM after 72 hrs by neutral red uptake-based assay relative to control; details: read-out: Activity; method in brief: as §2

O=c1[nH]c(CNC(CO)CO)c(I)c(=O)[nH]1
viability at 72 h, 500 µM [1]: 82% | pIC50 (Cytochrome P450 2C9): < 4.00 | viability at 72 h, 500 µM [2]: 94% | viability at 72 h, 500 µM [3]: 89% | AUMC [4]: 7.6 µg·h²/mL | pIC50 (Cytochrome P450 2D6): < 4.00 | viability at 72 h, 500 µM [5]: 95% | viability at 72 h, 100 µM [6]: 97% | viability at 72 h, 100 µM [7]: 100% | viability at 72 h, 250 µM [8]: 98% | viability at 72 h, 100 µM [9]: 104% | pIC50 (Cytochrome P450 2C19): < 4.00 | viability at 72 h, 25 µM [10]: 99% | viability at 72 h, 50 µM [11]: 103% | viability at 72 h, 500 µM [12]: 93% | viability at 72 h, 100 µM [13]: 108% | viability at 72 h, 500 µM [14]: 90% | viability at 72 h, 25 µM [15]: 100% | viability at 72 h, 1000 µM [16]: 81% | viability at 72 h, 50 µM [17]: 95% | viability at 72 h, 250 µM [18]: 100% | viability at 72 h, 1000 µM [19]: 72% | viability at 72 h, 25 µM [20]: 102% | viability at 72 h, 100 µM [21]: 102% | viability at 72 h, 100 µM [22]: 98% | viability at 72 h, 25 µM [23]: 108% | viability at 72 h, 250 µM [24]: 85% | viability at 72 h, 25 µM [25]: 105% | pIC50 (Cytochrome P450 3A4): < 4.00 | viability at 72 h, 25 µM [26]: 101% | k el [27]: 0.000383 s⁻¹ | pIC50 (Cytochrome P450 2E1): < 4.00 | viability at 72 h, 500 µM [28]: 84% | viability at 72 h, 250 µM [29]: 103% | Activity (HepG2): Non-Toxic | viability at 72 h, 1000 µM [30]: 75%
